# Experimental data from different studies.
# HDAC7: Histone deacetylase 7 (HDAC7, Homo sapiens, UniProt Q8WUI4)
# WDR5: WD repeat-containing protein 5 (WDR5, Homo sapiens, UniProt P61964)
# OfChi-h: Chitinase (OfChi-h, Ostrinia furnacalis, UniProt Q4AE59)
Structure (SMILES),target,test,conditions,endpoint,value
CNc1ncc2c(/C=C/C(=O)N3CCC(OC)CC3)nn(Cc3cccc(C(F)(F)F)c3)c2n1,"Bone morphogenetic protein receptor type-1A (BMPR1A, Homo sapiens, UniProt P36894)","enzyme activity, inhibitor, radiometric",1 µM,remaining activity,93%
O=C(NO)c1cncc(OS(=O)(=O)Oc2ccc3ccccc3c2)c1,HDAC7,"enzyme activity, inhibitor, fluorescence",10 µM,inhibition,46%
C[C@@H]1CN(c2ccc(-c3cc(C(=O)NCCOCCOCCOCCOCCOCCOCCOCCOCCOCCNC(=O)/C=C/c4[nH]cc(C(=O)N[C@@H](CC(N)=O)c5ccc(F)c(Cl)c5)c4-c4ccc(Cl)cc4F)ccc3F)cc2NC(=O)c2c[nH]c(=O)cc2C(F)(F)F)C[C@H](C)N1C,WDR5,"thermal stability, DSF",5.5 µM,ΔTm,8.9 °C
O=C(/C=C/c1cccc(OS(=O)(=O)Oc2ccc(C(F)(F)F)cc2)c1)NO,HDAC7,"enzyme activity, inhibitor, fluorescence",10 µM,inhibition,30%
CN(C)c1nc(NCc2ccc(OC(F)(F)F)cc2)c(/N=N/c2ccc(Cl)cc2)c(N(C)C)n1,OfChi-h,"enzyme activity, inhibitor, fluorescence",1 µM,inhibition,85%
C[C@@H]1CN(c2ccc(-c3cc(C(=O)NCCOCCOCCOCCOCCNC(=O)/C=C/c4[nH]cc(C(=O)N[C@@H](CC(N)=O)c5ccc(F)c(Cl)c5)c4-c4ccc(Cl)cc4F)ccc3F)cc2NC(=O)c2c[nH]c(=O)cc2C(F)(F)F)C[C@H](C)N1C,WDR5,"thermal stability, DSF",5.5 µM,ΔTm,10.6 °C
C=CS(=O)(=O)c1ccc(Nc2nc(OCC3CCCCC3)c3nc[nH]c3n2)cc1,"Gasdermin-D (GSDMD, Homo sapiens, UniProt P57764)","binding, BLI",,koff,0.0439 s⁻¹
CC(C)OC(=O)CNc1cccc(CN(Cc2ccc(-n3cccn3)cc2)S(=O)(=O)c2cccnc2)n1,"Beta-2 adrenergic receptor (ADRB2, Homo sapiens, UniProt P07550)","ligand displacement, radioligand",10 µM,inhibition,2%
C=CC(=O)N1CCC(COCC(=O)N2CCN(c3nc(-c4cnc(N)nc4C(F)F)nc(N4CCOC[C@@H]4C)n3)CC2)CC1,"Cyclin-dependent kinase-like 3 (CDKL3, Homo sapiens, UniProt Q8IVW4)","binding, competition with immobilised ligand",1 µM,remaining binding,100%
COc1ccc(S(=O)(=O)N(CC(=O)NO)CC(C)C)cc1,"72 kDa type IV collagenase (MMP2, Homo sapiens, UniProt P08253)","enzyme activity, inhibitor",0.5 µM,inhibition,60.9%
Cc1cc([C@@H](C)Nc2ccccc2C(=O)O)c2nc(N3CCC(F)(F)CC3)c(C#N)c(=O)n2c1,"Protein kinase C epsilon type (PRKCE, Homo sapiens, UniProt Q02156)","binding, competition with immobilised ligand",1 µM,remaining binding,100%
CN(C)c1nc(NCc2cccc(C(F)(F)F)c2)c(/N=N/c2ccc(Cl)cc2)c(N(C)C)n1,OfChi-h,"enzyme activity, inhibitor, fluorescence",1 µM,inhibition,91.9%
COc1cc(-c2cncc3c2CN(C)Cc2cc(N4CCNCC4)ccc2-3)cc(OC)c1OC,"G protein-coupled receptor kinase 6 (GRK6, Homo sapiens, UniProt P43250)","enzyme activity, inhibitor",1 µM,remaining activity,112%
